In ChEMBL document CHEMBL2346519, “Substituted indolin-2-ones as p90 ribosomal S6 protein kinase 2 (RSK2) inhibitors: Molecular docking simulation and structure-activity relationship analysis” (Bioorg Med Chem, 2013):

How the values were obtained:
[1] = biological target: T1, Ribosomal protein S6 kinase alpha-3 (Homo sapiens, UniProt P51812); test: Inhibition of RSK2 (unknown origin) using AKRRRLSSLRA as substrate at 10 uM after 60 mins by fluorescence assay relative to control
[2] = biological target: T2, Mitogen-activated protein kinase 14 (Homo sapiens, UniProt Q16539); details: 10 uM
[3] = biological target: T3, RAC-alpha serine/threonine-protein kinase (Homo sapiens, UniProt P31749); test: Inhibition of AKT1 (unknown origin) at 10 uM after 10 mins by mobility shift assay relative to control
[4] = biological target: T3, RAC-alpha serine/threonine-protein kinase; test: Inhibition of AKT1 (unknown origin) after 10 mins by mobility shift assay
[5] = biological target: Ribosomal protein S6 kinase beta-1 (Homo sapiens) (UniProt P23443); details: 3 uM
[6] = biological target: Platelet-derived growth factor receptor alpha (Homo sapiens) (UniProt P16234); test: Inhibition of PDGFRalpha (unknown origin) at 3 uM after 10 mins by mobility shift assay relative to control
[7] = biological target: 3-phosphoinositide-dependent protein kinase 1 (Homo sapiens) (UniProt O15530); test: Inhibition of PDK1 (unknown origin) at 10 uM after 10 mins by mobility shift assay relative to control
[8] = biological target: Ribosomal protein S6 kinase beta-1 (Homo sapiens) (UniProt P23443); test: Inhibition of p70S6K (unknown origin) at 10 uM after 10 mins by mobility shift assay relative to control
[9] = biological target: Tyrosine-protein kinase Lyn (Homo sapiens) (UniProt P07948); test: Inhibition of LYNA (unknown origin) at 3 uM after 10 mins by mobility shift assay relative to control
[10] = biological target: Mitogen-activated protein kinase 3 (Homo sapiens) (UniProt P27361); details: 3 uM
[11] = biological target: Protein kinase C alpha type (Homo sapiens) (UniProt P17252); test: Inhibition of PKC alpha (unknown origin) using PIP2 as substrate at 3 uM after 1 hr by Kinase-Glo assay relative to control
[12] = biological target: Glycogen synthase kinase-3 beta (Homo sapiens) (UniProt P49841); details: 10 uM
[13] = biological target: Tyrosine-protein kinase Lck (Homo sapiens) (UniProt P06239); details: 10 uM
[14] = biological target: T2, Mitogen-activated protein kinase 14; details: 3 uM
[15] = biological target: Fibroblast growth factor receptor 1 (Homo sapiens) (UniProt P11362); details: 10 uM
[16] = biological target: 3-phosphoinositide-dependent protein kinase 1 (Homo sapiens) (UniProt O15530); test: Inhibition of PDK1 (unknown origin) at 3 uM after 10 mins by mobility shift assay relative to control
[17] = biological target: Serine/threonine-protein kinase pim-1 (Homo sapiens) (UniProt P11309); test: Inhibition of PIM1 (unknown origin) at 3 uM after 10 mins by mobility shift assay relative to control
[18] = biological target: Hepatocyte growth factor receptor (Homo sapiens) (UniProt P08581); test: Inhibition of c-MET (unknown origin) at 10 uM after 10 mins by mobility shift assay relative to control
[19] = biological target: Aurora kinase B (Homo sapiens) (UniProt Q96GD4); test: Inhibition of Aurora B (unknown origin) at 10 uM after 10 mins by mobility shift assay relative to control
[20] = biological target: Glycogen synthase kinase-3 beta (Homo sapiens) (UniProt P49841); details: 3 uM
[21] = biological target: Mast/stem cell growth factor receptor Kit (Homo sapiens) (UniProt P10721); details: 3 uM
[22] = biological target: Protein kinase C alpha type (Homo sapiens) (UniProt P17252); test: Inhibition of PKC alpha (unknown origin) using PIP2 as substrate at 10 uM after 1 hr by Kinase-Glo assay relative to control
[23] = biological target: T3, RAC-alpha serine/threonine-protein kinase; test: Inhibition of AKT1 (unknown origin) at 3 uM after 10 mins by mobility shift assay relative to control
[24] = biological target: Tyrosine-protein kinase Lyn (Homo sapiens) (UniProt P07948); test: Inhibition of LYN-A (unknown origin) at 10 uM after 10 mins by mobility shift assay relative to control
[25] = biological target: Ribosomal protein S6 kinase alpha-5 (Homo sapiens) (UniProt O75582); details: 3 uM
[26] = biological target: Fibroblast growth factor receptor 3 (Homo sapiens) (UniProt P22607); details: 10 uM
[27] = biological target: Tyrosine-protein kinase ABL1 (Homo sapiens) (UniProt P00519); test: Inhibition of ABL (unknown origin) at 3 uM after 10 mins by mobility shift assay relative to control
[28] = biological target: Aurora kinase B (Homo sapiens) (UniProt Q96GD4); test: Inhibition of Aurora B (unknown origin) at 3 uM after 10 mins by mobility shift assay relative to control
[29] = biological target: Mitogen-activated protein kinase 9 (Homo sapiens) (UniProt P45984); test: Inhibition of JNK2 (unknown origin) at 10 uM after 10 mins by mobility shift assay relative to control
[30] = biological target: Tyrosine-protein kinase ABL1 (Homo sapiens) (UniProt P00519); test: Inhibition of ABL (unknown origin) at 10 uM after 10 mins by mobility shift assay relative to control
[31] = biological target: Platelet-derived growth factor receptor alpha (Homo sapiens) (UniProt P16234); test: Inhibition of PDGFRalpha (unknown origin) at 10 uM after 10 mins by mobility shift assay relative to control
[32] = biological target: Mitogen-activated protein kinase 3 (Homo sapiens) (UniProt P27361); test: Inhibition of ERK1 (unknown origin) at 10 uM after 10 mins by mobility shift assay relative to control
PC-3 = test: Cytotoxicity against human PC3 cells assessed as growth inhibition after 48 hrs by MTT assay; type: functional, cell-based; details: PC-3, 48 h
Method in brief: (§1)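 MCF-7 cells grown in DMEM plus 10% FBS and PC 3 cells in F-12K, both seeded at 5 × 10^3 per well. Cells were exposed to compounds at various concentrations for 48 h. MTT was then added for 4 h at 37 °C in 5% CO2, formazan was dissolved in DMSO, and absorbance was read at 570 nm. IC50 was taken from inhibition curves of three independent experiments and measured only where inhibition at 100 µM exceeded 50%.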

[33] = biological target: Tyrosine-protein kinase Lck (Homo sapiens) (UniProt P06239); details: 3 uM
[34] = biological target: Mitogen-activated protein kinase 9 (Homo sapiens) (UniProt P45984); test: Inhibition of JNK2 (unknown origin) at 3 uM after 10 mins by mobility shift assay relative to control
[35] = biological target: Ribosomal protein S6 kinase alpha-5 (Homo sapiens) (UniProt O75582); test: Inhibition of MSK1 (unknown origin) at 10 uM after 10 mins by mobility shift assay relative to control
[36] = biological target: Fibroblast growth factor receptor 3 (Homo sapiens) (UniProt P22607); details: 3 uM
[37] = biological target: Proto-oncogene tyrosine-protein kinase Src (Homo sapiens) (UniProt P12931); test: Inhibition of SRC (unknown origin) at 3 uM after 10 mins by mobility shift assay relative to control
[38] = biological target: Fibroblast growth factor receptor 1 (Homo sapiens) (UniProt P11362); details: 3 uM
[39] = biological target: T1, Ribosomal protein S6 kinase alpha-3; details: 3 uM
[40] = biological target: Vascular endothelial growth factor receptor 2 (Homo sapiens) (UniProt P35968); details: 10 uM
[41] = biological target: T2, Mitogen-activated protein kinase 14; test: Inhibition of p38alpha (unknown origin) after 10 mins by mobility shift assay
[42] = biological target: T1, Ribosomal protein S6 kinase alpha-3; test: Inhibition of RSK2 (unknown origin) using AKRRRLSSLRA as substrate after 60 mins by fluorescence assay
[43] = biological target: Hepatocyte growth factor receptor (Homo sapiens) (UniProt P08581); test: Inhibition of c-MET (unknown origin) at 3 uM after 10 mins by mobility shift assay relative to control
[44] = biological target: Proto-oncogene tyrosine-protein kinase Src (Homo sapiens) (UniProt P12931); details: 10 uM
[45] = biological target: Vascular endothelial growth factor receptor 2 (Homo sapiens) (UniProt P35968); test: Inhibition of KDR (unknown origin) at 3 uM after 10 mins by mobility shift assay relative to control
MCF7 = test: Cytotoxicity against human MCF7 cells assessed as growth inhibition after 48 hrs by MTT assay; type: functional, cell-based; details: MCF7, 48 h; method in brief: as §1
[46] = biological target: Mast/stem cell growth factor receptor Kit (Homo sapiens) (UniProt P10721); test: Inhibition of cKit (unknown origin) at 10 uM after 10 mins by mobility shift assay relative to control
[47] = biological target: Serine/threonine-protein kinase pim-1 (Homo sapiens) (UniProt P11309); test: Inhibition of PIM1 (unknown origin) at 10 uM after 10 mins by mobility shift assay relative to control

T1 sequence (P51812 whole entry): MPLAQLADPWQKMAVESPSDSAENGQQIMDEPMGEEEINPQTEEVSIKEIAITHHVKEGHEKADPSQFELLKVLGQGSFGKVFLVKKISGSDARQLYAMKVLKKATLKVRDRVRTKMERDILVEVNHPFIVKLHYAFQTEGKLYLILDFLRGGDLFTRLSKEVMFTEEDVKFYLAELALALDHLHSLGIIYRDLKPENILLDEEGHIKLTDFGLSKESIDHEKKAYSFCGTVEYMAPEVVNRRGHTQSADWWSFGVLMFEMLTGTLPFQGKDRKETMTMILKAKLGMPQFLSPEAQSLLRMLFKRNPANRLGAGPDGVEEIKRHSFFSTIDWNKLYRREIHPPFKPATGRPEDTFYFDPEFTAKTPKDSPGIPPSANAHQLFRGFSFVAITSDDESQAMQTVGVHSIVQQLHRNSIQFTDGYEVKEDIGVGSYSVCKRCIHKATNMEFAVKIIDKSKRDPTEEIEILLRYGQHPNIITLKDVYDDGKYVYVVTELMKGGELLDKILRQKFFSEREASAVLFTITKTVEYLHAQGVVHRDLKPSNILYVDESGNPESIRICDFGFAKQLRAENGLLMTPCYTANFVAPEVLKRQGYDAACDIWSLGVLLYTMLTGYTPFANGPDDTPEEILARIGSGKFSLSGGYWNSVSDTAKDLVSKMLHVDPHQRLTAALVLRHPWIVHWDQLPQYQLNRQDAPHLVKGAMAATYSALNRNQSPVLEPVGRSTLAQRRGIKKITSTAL
T2 sequence (Q16539 whole entry): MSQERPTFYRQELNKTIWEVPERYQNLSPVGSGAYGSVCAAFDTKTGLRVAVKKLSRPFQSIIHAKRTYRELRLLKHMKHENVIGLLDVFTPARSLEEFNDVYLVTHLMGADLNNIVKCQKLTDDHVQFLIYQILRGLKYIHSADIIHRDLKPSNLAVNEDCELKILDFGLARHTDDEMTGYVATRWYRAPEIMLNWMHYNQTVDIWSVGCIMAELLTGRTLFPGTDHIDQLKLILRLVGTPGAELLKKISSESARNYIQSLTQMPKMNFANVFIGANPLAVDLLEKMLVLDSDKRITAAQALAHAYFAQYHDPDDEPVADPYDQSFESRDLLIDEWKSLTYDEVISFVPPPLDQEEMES
T3 sequence (P31749 whole entry): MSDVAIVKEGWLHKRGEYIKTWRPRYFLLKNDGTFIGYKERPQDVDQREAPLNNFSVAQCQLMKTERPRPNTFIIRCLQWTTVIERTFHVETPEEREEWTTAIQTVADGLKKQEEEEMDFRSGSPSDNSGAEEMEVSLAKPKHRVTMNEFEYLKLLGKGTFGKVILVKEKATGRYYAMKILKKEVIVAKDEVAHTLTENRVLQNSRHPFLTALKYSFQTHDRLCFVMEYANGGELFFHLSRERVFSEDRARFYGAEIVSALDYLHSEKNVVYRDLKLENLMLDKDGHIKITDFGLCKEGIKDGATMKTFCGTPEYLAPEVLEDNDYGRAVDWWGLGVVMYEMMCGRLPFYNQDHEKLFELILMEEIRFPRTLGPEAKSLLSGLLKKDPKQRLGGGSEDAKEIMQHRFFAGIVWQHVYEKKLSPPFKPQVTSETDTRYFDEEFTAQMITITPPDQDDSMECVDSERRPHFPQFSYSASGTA
Chain of Mitogen-activated protein kinase 9 (Homo sapiens) (P45984 whole entry, looked up): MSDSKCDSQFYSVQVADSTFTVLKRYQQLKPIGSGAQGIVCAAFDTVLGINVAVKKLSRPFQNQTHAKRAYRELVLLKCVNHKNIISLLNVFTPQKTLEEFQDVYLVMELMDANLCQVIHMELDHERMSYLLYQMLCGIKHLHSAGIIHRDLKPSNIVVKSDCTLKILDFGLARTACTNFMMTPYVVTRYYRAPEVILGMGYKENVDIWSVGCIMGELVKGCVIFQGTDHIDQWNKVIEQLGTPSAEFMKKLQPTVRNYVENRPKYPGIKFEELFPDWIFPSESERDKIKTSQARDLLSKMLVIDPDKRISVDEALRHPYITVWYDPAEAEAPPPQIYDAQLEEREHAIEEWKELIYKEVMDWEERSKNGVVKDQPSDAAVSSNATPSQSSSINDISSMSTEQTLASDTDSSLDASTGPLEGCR
Chain of Aurora kinase B (Homo sapiens) (Q96GD4 whole entry): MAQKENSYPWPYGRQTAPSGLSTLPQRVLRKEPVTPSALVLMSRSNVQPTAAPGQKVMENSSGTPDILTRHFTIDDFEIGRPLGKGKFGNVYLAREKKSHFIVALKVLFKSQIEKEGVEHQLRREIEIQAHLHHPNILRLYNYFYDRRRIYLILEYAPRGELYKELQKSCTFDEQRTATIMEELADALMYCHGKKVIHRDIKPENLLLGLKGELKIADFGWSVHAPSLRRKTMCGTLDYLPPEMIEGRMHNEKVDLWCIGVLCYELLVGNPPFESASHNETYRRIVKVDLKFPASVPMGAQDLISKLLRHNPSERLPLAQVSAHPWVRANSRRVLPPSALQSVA
Chain of Ribosomal protein S6 kinase beta-1 (Homo sapiens) (P23443 whole entry, looked up): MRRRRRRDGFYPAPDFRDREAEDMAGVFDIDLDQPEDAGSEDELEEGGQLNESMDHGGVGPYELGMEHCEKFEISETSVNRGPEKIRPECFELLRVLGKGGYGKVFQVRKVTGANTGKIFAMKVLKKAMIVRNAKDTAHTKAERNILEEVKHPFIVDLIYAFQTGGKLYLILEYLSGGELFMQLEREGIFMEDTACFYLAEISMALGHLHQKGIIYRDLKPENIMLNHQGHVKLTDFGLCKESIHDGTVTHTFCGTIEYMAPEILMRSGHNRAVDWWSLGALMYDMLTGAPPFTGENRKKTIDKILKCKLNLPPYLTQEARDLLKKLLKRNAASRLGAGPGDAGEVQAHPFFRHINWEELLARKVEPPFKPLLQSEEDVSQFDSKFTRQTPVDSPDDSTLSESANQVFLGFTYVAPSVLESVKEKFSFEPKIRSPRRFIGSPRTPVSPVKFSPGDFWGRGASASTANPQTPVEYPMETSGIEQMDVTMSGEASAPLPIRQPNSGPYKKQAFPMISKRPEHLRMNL
Chain of Tyrosine-protein kinase Lyn (Homo sapiens) (P07948 2-512 limits assumed): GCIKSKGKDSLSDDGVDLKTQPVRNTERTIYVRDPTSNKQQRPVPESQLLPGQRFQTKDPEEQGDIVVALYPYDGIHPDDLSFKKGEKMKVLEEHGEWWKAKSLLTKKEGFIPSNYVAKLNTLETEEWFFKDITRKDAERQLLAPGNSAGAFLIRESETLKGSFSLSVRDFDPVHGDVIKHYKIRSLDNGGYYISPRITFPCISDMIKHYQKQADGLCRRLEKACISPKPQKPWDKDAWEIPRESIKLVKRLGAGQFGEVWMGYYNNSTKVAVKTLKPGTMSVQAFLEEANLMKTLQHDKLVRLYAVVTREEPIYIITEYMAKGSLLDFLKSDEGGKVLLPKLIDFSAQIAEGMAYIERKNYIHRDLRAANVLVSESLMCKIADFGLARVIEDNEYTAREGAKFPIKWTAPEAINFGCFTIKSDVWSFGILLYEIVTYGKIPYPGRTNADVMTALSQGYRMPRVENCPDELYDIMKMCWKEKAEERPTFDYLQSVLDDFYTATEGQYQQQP
Chain of Mast/stem cell growth factor receptor Kit (Homo sapiens) (P10721 whole entry): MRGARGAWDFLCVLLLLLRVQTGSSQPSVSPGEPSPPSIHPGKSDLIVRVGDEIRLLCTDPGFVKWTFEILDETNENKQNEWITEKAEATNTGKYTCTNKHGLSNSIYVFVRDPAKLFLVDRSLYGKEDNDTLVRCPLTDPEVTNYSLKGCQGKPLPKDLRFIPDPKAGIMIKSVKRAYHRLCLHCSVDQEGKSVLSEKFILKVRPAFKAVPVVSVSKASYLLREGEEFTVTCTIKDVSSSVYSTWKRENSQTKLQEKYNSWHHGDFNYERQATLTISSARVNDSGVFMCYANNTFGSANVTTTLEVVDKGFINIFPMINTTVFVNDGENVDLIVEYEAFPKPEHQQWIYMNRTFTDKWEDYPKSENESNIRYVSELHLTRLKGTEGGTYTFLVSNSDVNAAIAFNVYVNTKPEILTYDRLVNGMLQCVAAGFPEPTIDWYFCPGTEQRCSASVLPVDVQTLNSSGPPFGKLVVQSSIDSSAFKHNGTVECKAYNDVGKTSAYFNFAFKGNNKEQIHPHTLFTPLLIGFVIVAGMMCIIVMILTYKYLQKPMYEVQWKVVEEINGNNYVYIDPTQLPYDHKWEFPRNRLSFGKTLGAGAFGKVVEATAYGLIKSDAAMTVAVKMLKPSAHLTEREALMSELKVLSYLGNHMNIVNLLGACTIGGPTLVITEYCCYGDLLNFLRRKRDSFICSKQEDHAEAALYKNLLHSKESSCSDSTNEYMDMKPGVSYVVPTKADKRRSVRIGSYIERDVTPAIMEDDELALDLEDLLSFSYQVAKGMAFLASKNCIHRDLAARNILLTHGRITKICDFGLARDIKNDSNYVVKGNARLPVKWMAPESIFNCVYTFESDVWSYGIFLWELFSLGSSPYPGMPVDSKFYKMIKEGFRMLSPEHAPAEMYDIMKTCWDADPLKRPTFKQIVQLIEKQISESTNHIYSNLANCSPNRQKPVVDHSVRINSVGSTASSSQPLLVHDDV
Chain of Tyrosine-protein kinase Lck (Homo sapiens) (P06239 2-509 limits assumed): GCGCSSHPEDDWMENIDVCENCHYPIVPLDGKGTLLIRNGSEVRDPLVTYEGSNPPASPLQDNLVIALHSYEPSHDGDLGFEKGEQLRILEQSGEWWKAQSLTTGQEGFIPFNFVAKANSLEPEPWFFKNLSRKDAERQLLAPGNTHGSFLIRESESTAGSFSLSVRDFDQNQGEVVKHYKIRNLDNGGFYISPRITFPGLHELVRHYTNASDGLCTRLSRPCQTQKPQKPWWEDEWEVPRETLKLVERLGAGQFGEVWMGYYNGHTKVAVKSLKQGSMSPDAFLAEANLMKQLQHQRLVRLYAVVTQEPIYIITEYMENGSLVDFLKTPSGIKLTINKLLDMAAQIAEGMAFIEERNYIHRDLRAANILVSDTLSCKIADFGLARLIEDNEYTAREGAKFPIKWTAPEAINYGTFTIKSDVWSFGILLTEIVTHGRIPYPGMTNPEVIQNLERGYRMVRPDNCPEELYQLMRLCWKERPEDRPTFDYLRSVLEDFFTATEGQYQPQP

inhibition [1]: 93.4% | inhibition [2]: 27% | inhibition [3]: 8.3% | IC50 [4]: 11 nM | inhibition [5]: 44% | inhibition [6]: 20% | inhibition [7]: 6.2% | inhibition [8]: 71% | inhibition [9]: 25% | inhibition [10]: 31% | inhibition [11]: 4.4% | inhibition [12]: 40% | inhibition [13]: 55% | inhibition [14]: 19% | inhibition [15]: 65% | inhibition [16]: 6.7% | inhibition [17]: 4.2% | inhibition [18]: 16% | inhibition [19]: 34% | inhibition [20]: 37% | inhibition [21]: 55% | inhibition [22]: 13% | inhibition [23]: 7.8% | inhibition [24]: 49% | inhibition [25]: 31% | inhibition [26]: 65% | inhibition [27]: 43% | inhibition [28]: 25% | inhibition [29]: 71% | inhibition [30]: 67% | inhibition [31]: 38% | inhibition [32]: 57% | inhibition [33]: 31% | inhibition [34]: 36% | inhibition [35]: 33% | inhibition [36]: 44% | inhibition [37]: 30% | inhibition [38]: 44% | inhibition [39]: 61% | inhibition [40]: 65% | IC50 [41]: 11 nM | IC50 [42]: 500 nM | inhibition [43]: 12% | inhibition [44]: 55% | inhibition [45]: 39% | inhibition [46]: 64% | inhibition [47]: 4.7%
Structure (SMILES): O=C1Nc2ccccc2/C1=C/c1c[nH]nc1-c1ccccc1[N+](=O)[O-]
IC50 (PC-3): 9320 nM | IC50 (MCF7): 14800 nM
